Assay results published in ChEMBL document CHEMBL1955799, “Cyclic dipeptides exhibit potency for scavenging radicals” (Bioorg Med Chem, 2012).

How the values were obtained:
Assay type in all cases: functional
[1] = Antioxidant activity assessed as superoxide radical scavenging activity at 2.5 mM by electron spin resonance method
Outline: (§1)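 ESR spectrometry of radical signal, same settings for hydroxyl and superoxide radicals: magnetic field 335.7 ± 5 mT, power 4 mW at 9.414 GHz, modulation 100 kHz 1 × 0.079 mT, response 0.1 s, amplitude 160, sweep time 2 min, 25 °C. Activity is expressed as % inhibition of the radical signal.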

[2] = Antioxidant activity assessed as hydroxyl radical scavenging activity by electron spin resonance method; outline: as §1
[3] = Antioxidant activity assessed as hydroxyl radical scavenging activity at 2.5 mM by electron spin resonance method; outline: as §1
[4] = Antioxidant activity assessed as superoxide radical scavenging activity by electron spin resonance method; outline: as §1

Row | IC50 [2] | IC50 [4] | Compound | inhibition [1] | inhibition [3]
1 | – | – | CC(C)C[C@@H]1NC(=O)[C@H](C)NC1=O | 0% | –
2 | 160 µM | – | CC(C)C[C@@H]1NC(=O)[C@H](CCCCN)NC1=O | 0% | 96%
3 | – | – | CC(C)C[C@@H]1NC(=O)[C@H](C(C)C)NC1=O | 0% | 12.3%
4 | – | – | CC(C)C[C@@H]1NC(=O)[C@H](CCC(N)=O)NC1=O | 0% | 19%
5 | – | – | CC(C)C[C@@H]1NC(=O)CNC1=O | 0% | 0%
6 | 1000 µM | – | CC(C)C[C@@H]1NC(=O)[C@H](CO)NC1=O | 0% | 95.2%
7 | 80 µM | – | CC(C)C[C@@H]1NC(=O)[C@H](CCC(=O)O)NC1=O | 0% | 97.8%
8 | – | – | CC(C)C[C@@H]1NC(=O)[C@H](Cc2ccccc2)NC1=O | 0% | 23.5%
9 | 850 µM | – | CC(C)C[C@@H]1NC(=O)[C@H](Cc2cnc[nH]2)NC1=O | 0% | 83.9%
10 | – | – | CC(C)C[C@@H]1NC(=O)[C@H](CC(C)C)NC1=O | 0% | 26%
11 | 1800 µM | – | CC(C)C[C@@H]1NC(=O)[C@H](Cc2c[nH]c3ccccc23)NC1=O | 0% | 66%
12 | 1100 µM | – | CC(C)C[C@@H]1NC(=O)[C@@H]2CCCN2C1=O | 0% | 86.2%
13 | 4 µM | – | CC(C)C[C@@H]1NC(=O)[C@H](CC(=O)O)NC1=O | 0% | 95%
14 | 800 µM | – | CSCC[C@@H]1NC(=O)[C@H](CC(C)C)NC1=O | 0% | 79%
15 | 170 µM | – | CC(C)C[C@@H]1NC(=O)[C@H](CC(N)=O)NC1=O | 0% | 96%
16 | 100 µM | 880 µM | CC(C)C[C@@H]1NC(=O)[C@H](CS)NC1=O | 83.3% | 88.9%
17 | – | – | VITAMIN E | 32.3% | 37.7%
18 | – | – | CC(C)C[C@@H]1NC(=O)[C@H]([C@@H](C)O)NC1=O | 0% | 0%
